Data on five compounds can be found in ChEMBL document CHEMBL1123934, “Indazoles as indole bioisosteres: synthesis and evaluation of the tropanyl ester and amide of indazole-3-carboxylate as antagonists at the serotonin 5HT3 receptor” (J Med Chem, 1987).

As usually defined, the ED50 is the dose at which the effect has come halfway, by size or by number of responders. Read a low ED50 as an effect at a small dose.

Common to all, as to assay type: functional
Test [1] addresses T1, Serotonin 3 (5-HT3) receptor (Rattus norvegicus) (UniProt P35563+Q9JJ16). The experiment in a line: The compound was evaluated for the inhibition of the von Bezold-Jarisch reflex in rat administered intravenously. An outline of the steps:
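Urethane-anesthetized rats; serotonin bolus 0.03 mg/kg iv (femoral vein) gives control reflex bradycardia. After heart rate returns to baseline (within 5 min), test compound iv as free base in dilute acid (≤1% HCl). Serotonin challenge repeated after 15 min. Percent inhibition of bradycardia at three doses, n ≥ 3 each. ED50 from mean values.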

Test [2] addresses T1, Serotonin 3 (5-HT3) receptor (Rattus norvegicus). The test is described as follows: Selectivity ratio of peroral vs intravenous delivery.
The target is the same in test [3]. The test is described as follows: The compound was evaluated for the inhibition of the von Bezold-Jarisch reflex in rat administered orally. In short, it runs like this: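 Overnight-fasted rats gavaged with compound (free base in ≤1% HCl, 5 mL/kg). Urethane anesthesia 45 min later. Serotonin bolus 0.03 mg/kg iv 15 min after anesthesia. Saline-dosed rats as controls. Percent inhibition of reflex bradycardia at three doses, n ≥ 3 each. ED50 from mean values.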

Each structure is given as a SMILES string.

In the case of `CN1C2CCC1CC(NC(=O)c1c3ccccc3nn1C)C2` (stereo unspecified), the median effective dose (ED50) in test [1] is more than 0.01 mg/kg.

For `CN1C2CCC1CC(OC(=O)c1[nH]nc3ccccc13)C2` (stereo unspecified), the Ratio in test [2] was 66. The ED50 came to 0.2 mg/kg in test [3] and 0.003 mg/kg in test [1].

As for `CN1C2CCCC1CC(NC(=O)c1nn(C)c3ccccc13)C2` (stereo unspecified), the Ratio in test [2] came out at 15.

On to `CN1C2CCC1CC(NC(=O)c1n[nH]c3ccccc13)C2` (stereo unspecified), for which, in test [2], the Ratio is 10. Moreover, the ED50 in test [3] amounted to 0.02 mg/kg; in test [1], 0.002 mg/kg.

Take `CN1[C@@H]2CC[C@H]1C[C@@H](OC(=O)c1c[nH]c3ccccc13)C2`: the Ratio in test [2] turned out to be 50. The ED50 in test [3] was 0.2 mg/kg; in test [1], 0.004 mg/kg.
